Reference: PubChem BioAssay AID651560 (Sanford-Burnham Center for Chemical Genomics, 2012)
Screen size: about 360,000 compounds; about 820 (0.23%) were called active. The sample holds actives, similar compounds and a random draw of the others, so the mix is not that of the screen.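 How the source made its calls: active means compounds that cut the enzyme signal by at least half of the control window in the single-dose screen; inactive means the rest.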

Target: Low molecular weight phosphotyrosine protein phosphatase (Homo sapiens) (UniProt P24666)
Sequence (P24666 whole entry, looked up): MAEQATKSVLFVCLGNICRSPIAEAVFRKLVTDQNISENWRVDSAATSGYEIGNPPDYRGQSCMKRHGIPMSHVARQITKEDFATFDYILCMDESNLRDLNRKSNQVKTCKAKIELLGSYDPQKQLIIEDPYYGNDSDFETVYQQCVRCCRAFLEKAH
Assay: inhibition of human LMPTP-A enzyme – biochemical, fluorescence intensity, uHTS, primary screen (AID 651560);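 further: plate controls were DMSO wells with enzyme plus substrate for no effect and substrate without enzyme for full effect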
Details: recombinant LMPTP-A, OMFP fluorogenic substrate, at 20 µM, stronger effect = higher value
In short: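 test system = LMPTP-A | amount = 0.625 nM LMPTP-A final | reagent = fluorogenic phosphatase substrate OMFP at 400 µM final | incubation = 50 min at room temperature | benchmarks = no-enzyme low control, uninhibited high control | medium = Bis-Tris pH 6.0, DTT, detergent | signal = fluorescence intensity of OMFP turnover product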

SMILES	inhibition
C=CCOc1cccc(C2C(C(=O)c3ccc(C)o3)=C(O)C(=O)N2c2nnc(C)s2)c1 (stereo not drawn)	0.72% (inactive)
CCN(CC)C(=O)CS(=O)CC(=O)Nc1cc(OCCOC)c(Cl)cc1Cl (stereo not drawn)	-0.0342% (inactive)
CC(C)(Oc1ccc(Cl)cc1)C(=O)OCC(=O)NCCc1ccc(S(N)(=O)=O)cc1	-0.949% (inactive)
C=CCn1c(=O)n(C)c2c(=O)n(C)c(=O)n(C)c21	0.217% (inactive)
C=CC1=C(C(=O)O)N2C(=O)[C@@H](NC(=O)/C(=N/OCC(=O)O)c3csc(N)n3)[C@H]2SC1	77.9% (active)
CCN([C@H](CO)C(C)C)S(=O)(=O)c1ccccc1Br	-1.46% (inactive)
CCCn1c(N)c(N(CCOC)C(=O)C2CCCC2)c(=O)[nH]c1=O	-0.34% (inactive)
O=C(Cn1cnc2c(nnn2-c2ccccc2)c1=O)N1CCC(Cc2ccccc2)CC1	1.23% (inactive)
O=C1NC(O)CCN1C1CC(O)C(CO)O1 (stereo not drawn)	-0.47% (inactive)
Cc1ncc([N+](=O)[O-])n1CCOC(=O)c1ccc(Br)cc1	-0.676% (inactive)
O=C(NNC(=O)c1ccc2ccccc2c1)c1ccc(Cl)cc1	49.6% (active)
O=C(O)c1ccccc1OCc1ccccc1Cl	-0.307% (inactive)
CCN(CC)Cc1nc2sc(C)c(C)c2c(=O)[nH]1	-1.11% (inactive)
Cc1ccc(S(=O)(=O)CCC(=O)OCC(=O)N(C)C2CCS(=O)(=O)C2)cc1 (stereo not drawn)	-1.13% (inactive)
Cc1ccc(C(=O)N/C(=C\c2ccco2)C(=O)N2CCSCC2)cc1C	-0.858% (inactive)
O=C(NCc1ccc2c(c1)OCO2)c1c(O)nc2sccn2c1=O	53.5% (active)
CCN(CCn1cccn1)Cc1cn[nH]c1-c1ccc(OC)cc1F	-1.15% (inactive)
CCCCNC(=O)Cn1nc(C)c(S(=O)(=O)N2CCOCC2)c1C	-0.848% (inactive)
CC(=O)Nc1ccc(CNc2nc(NCCN(C)C)nc3cc(-c4ccccc4)sc23)cc1	1.9% (inactive)
COc1cc([N+](=O)[O-])ccc1NC(=S)N1CCN(c2ccccn2)CC1	0.0311% (inactive)

SMILES	inhibition
CCOC(=O)Cn1c2c(c(-c3ccccc3OC)cc1=O)CCCC2	2.39% (inactive)
Cc1ccc(O/C=C2\OC(=O)c3ccccc32)cc1	-1.45% (inactive)
Cc1ccccc1NC(=O)Cc1nc(COC(=O)CNC(=O)c2ccc(Cl)cc2Cl)cs1	0.684% (inactive)
O=C(COC(=O)C1CCCCC1)Nc1ccc([N+](=O)[O-])cc1	0.534% (inactive)
c1ccc(-c2cc(N3CCCCC3)c3ccccc3n2)cc1	67.2% (active)
NS(=O)(=O)c1ccc(NC(=S)NNC(=O)c2cccs2)cc1	-0.673% (inactive)
CCOc1ccccc1NC(=O)C1CCCN(C(=O)Nc2ccccc2)C1 (stereo not drawn)	-1.09% (inactive)
COc1ccc(NC(=O)c2cc(=O)[nH]c3ccccc23)cc1S(=O)(=O)N1CCOCC1	-0.651% (inactive)
CCCCN(C(=O)C1CCC1)c1c(N)n(Cc2ccccc2)c(=O)[nH]c1=O	-1.05% (inactive)
CN(C)c1cccc(C(=O)N2CCC(n3nccc3NC(=O)C3CCOC3)CC2)c1 (stereo not drawn)	-1.94% (inactive)
O=C(c1cc(-c2ccco2)nc2ccccc12)N(Cc1nnc(-c2ccc(Cl)cc2)o1)C1CC1	3% (inactive)
CCN1/C(=C\c2ccc3ccccc3[n+]2CC)Sc2cc(C)ccc21	63.9% (active)
O=C(Nc1cccnc1)c1cc2cc(Br)ccc2oc1=O	45.7% (inactive)
O=C(CCCOc1ccccc1)NNC(=O)c1ccc(Cl)cc1	-0.0475% (inactive)
COc1ccc(Cc2cc(-c3ccc(F)cc3)n[nH]c2=O)cc1	0.445% (inactive)
COc1ccc(-c2oc3ncn(Cc4ccco4)c(=N)c3c2-c2ccc(OC)cc2)cc1	3.1% (inactive)
CCC(C)c1ccccc1NC(=O)CN(C)CC(=O)Nc1ccccc1SC (stereo not drawn)	-7.1% (inactive)
O=C(COC(=O)C1CC2CCCC(C1)C2=O)NC(=O)c1ccccc1 (stereo not drawn)	-0.507% (inactive)
CCOc1ccc(OCC)c(NC(=O)CSc2nnc(Cn3cnc4ccccc43)n2C)c1	-0.816% (inactive)
CCCOc1ccc(C2C(C(=O)c3ccc(C)o3)=C(O)C(=O)N2CCCn2ccnc2)cc1 (stereo not drawn)	20.9% (inactive)

SMILES	inhibition
CC1C(=O)N(Cc2cn(CC3CCCCC3)nn2)CCS(=O)(=O)N1Cc1ccc(-c2cccc(N(C)C)c2)cc1 (stereo not drawn)	2.27% (inactive)
COc1cnc(SCc2ccc(Cl)c(Cl)c2)nc1Cl	3.06% (inactive)
Cn1c(SCC(=O)Nc2ccc(Cl)cc2)nc(O)cc1=O	-0.456% (inactive)
CN(CCC1CCOCC1)C(=O)CC1C(=O)NCCN1Cc1cccc(F)c1 (stereo not drawn)	-1.38% (inactive)
COCCNc1nc(-c2ccccc2)nc2c1oc1ccccc12	2% (inactive)
COC(=O)C(C)C1Sc2ccccc2NC1=O (stereo not drawn)	0.652% (inactive)
O=c1c(Cl)c(NCc2ccc(F)cc2Cl)cnn1C12CC3CC(CC(C3)C1)C2	1.08% (inactive)
CCOCCCNS(=O)(=O)Cc1ccccc1	-0.147% (inactive)
Nc1ccc2nc3c(=O)[nH]c(=S)[nH]c3nc2c1	85% (active)
O=C(CN1CCN(C(=O)c2ccco2)CC1)Nc1ccc2c(c1)OCO2	-0.639% (inactive)
CCN1CCN(C(=O)c2cc3cc4ccc(OC)cc4nc3s2)CC1	0.833% (inactive)
Cc1cc2c(cc1C)N(C(=O)CN1C(=O)c3ccccc3C1=O)C(C)(C)c1ssc(=S)c1-2	2.43% (inactive)
O=C(CO/N=C/c1ccccc1OC(F)F)NC1CCCC1	-0.427% (inactive)
O=S(=O)(c1ccc(Cl)cc1)N1CCCN(c2ccc(C(F)(F)F)cn2)CC1	2.43% (inactive)
C=C1c2c(Cl)ccc(O)c2C(O)=C2C(=O)[C@]3(O)C(O)=C(C(N)=O)C(=O)[C@@H](N(C)C)[C@@H]3[C@@H](O)C12 (stereo partly drawn)	72.5% (active)
COCCNc1nc(NCc2ccc(NC(C)=O)cc2)c2sccc2n1	51.4% (active)
O=C(NN=Cc1ccccc1O)NN=Cc1ccccc1O	61.8% (active)
COc1cc(Cl)c(C)cc1NC(=O)[C@@H]1CCCN1C(=O)c1cccs1	-1.01% (inactive)
